From ChEMBL document CHEMBL3856229, “Hybrid Antibiotic Overcomes Resistance in P. aeruginosa by Enhancing Outer Membrane Penetration and Reducing Efflux” (J Med Chem, 2016)

Key:
Assay type in all cases: functional
Pseudomonas aeruginosa [1] = assay: Antibacterial activity against Pseudomonas aeruginosa PAO1 assessed as fractional inhibitory concentration index after 18 hrs in presence of trimethoprim by checkerboard method
Summary of the method: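 Checkerboard combinations of the hybrid with each partner antibiotic were tested against P. aeruginosa PAO1. Interaction is expressed as the fractional inhibitory concentration (FIC) index: ≤0.5 means synergy, 1–2 no interaction, ≥4 antagonism.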

Escherichia coli = assay: Antibacterial activity against fluoroquinolone resistant Escherichia coli isolate 92969 harboring beta-lactamase CTX-M-15/OXA-1
[2] = system: Stenotrophomonas maltophilia; assay: Antibacterial activity against Stenotrophomonas maltophilia isolate CAN-ICU 62584 after 24 hrs by microtitre broth dilution method; settings: isolate CAN-ICU 62584, 24 h
Pseudomonas aeruginosa [3] = assay: Antibacterial activity against Pseudomonas aeruginosa PAO1 assessed as outer membrane permeabilization by measuring increase in 1-N-phenylnaphthylamine measured […] for 4.5 mins by fluorescence assay
Summary of the method: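 PAO1 cells received NPN, then the test agent at 50, 32, 16 or 8 µg/mL, added at 120 s. Colistin at 5 µg/mL was the positive control. Uptake was followed as NPN fluorescence. The assay was run in triplicate, and each point is the mean of three determinations ± SEM.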

Pseudomonas aeruginosa [4] = assay: Antibacterial activity against Pseudomonas aeruginosa ATCC 27853 after 24 hrs by microtitre broth dilution method; settings: ATCC 27853, 24 h
[5] = Selectivity ratio of MIC for Pseudomonas aeruginosa PAO1 to MIC for Pseudomonas aeruginosa PAO750
Summary of the method: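 MICs were measured in PAO1 and in PAO750. PAO750 is a PAO1 derivative lacking the MexAB-OprM, MexCD-OprJ, MexEF-OprN, MexJK and MexXY efflux pumps and the outer membrane protein OpmH.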

For COc1c(N2C[C@@H]3CCCN(CCCCCCCCCCCCO[C@@H]4[C@@H](O[C@H]5O[C@H](CO)[C@@H](O)[C@H](N)[C@H]5O)[C@H](N)C[C@H](N)[C@H]4O[C@H]4O[C@H](CN)[C@@H](O)C[C@H]4N)[C@@H]3C2)c(F)cc2c(=O)c(C(=O)O)cn(C3CC3)c12.Cl.Cl.Cl.Cl.Cl, which “fractional inhibitory concentration index (FICI)” value (Pseudomonas aeruginosa [1]) is on record?
The value was 0.25.

What about the MIC (Escherichia coli) of the same compound?
The MIC was no less than 64 µg/mL.

And the MIC [2]?
The MIC was 32 µg/mL.

What about the Activity (Pseudomonas aeruginosa [3]) of the same compound?
The Activity was “Dose-dependent effect”.

And the MIC (Pseudomonas aeruginosa [4])?
The MIC was 4 µg/mL.

What about the Selectivity ratio [5] of the same compound?
Its Selectivity ratio is 8.
